Screens as filed in PubChem.
In the library only some 2.3% were active in any assay of this set; here they are far more common.
TRPC6 act: mouse TRPC6 channel activators, primary screen, cell-based, HEK293, membrane potential dye. AID 2550, 2010. B-score at 10 µM. 310,000 compounds, 0.13% hits. HEK293-TRPC6 membrane potential dye fluorescence; stronger effect = higher value. Short transient receptor potential channel 6 (Mus musculus), Q61143;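 active = B-score of the integrated fluorescence ratio above library mean plus 3 SD, and starting fluorescence ratio within library mean plus 5 SD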;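 note: higher score means more depolarization so channel activation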
Target sequence (Q61143 whole entry, looked up): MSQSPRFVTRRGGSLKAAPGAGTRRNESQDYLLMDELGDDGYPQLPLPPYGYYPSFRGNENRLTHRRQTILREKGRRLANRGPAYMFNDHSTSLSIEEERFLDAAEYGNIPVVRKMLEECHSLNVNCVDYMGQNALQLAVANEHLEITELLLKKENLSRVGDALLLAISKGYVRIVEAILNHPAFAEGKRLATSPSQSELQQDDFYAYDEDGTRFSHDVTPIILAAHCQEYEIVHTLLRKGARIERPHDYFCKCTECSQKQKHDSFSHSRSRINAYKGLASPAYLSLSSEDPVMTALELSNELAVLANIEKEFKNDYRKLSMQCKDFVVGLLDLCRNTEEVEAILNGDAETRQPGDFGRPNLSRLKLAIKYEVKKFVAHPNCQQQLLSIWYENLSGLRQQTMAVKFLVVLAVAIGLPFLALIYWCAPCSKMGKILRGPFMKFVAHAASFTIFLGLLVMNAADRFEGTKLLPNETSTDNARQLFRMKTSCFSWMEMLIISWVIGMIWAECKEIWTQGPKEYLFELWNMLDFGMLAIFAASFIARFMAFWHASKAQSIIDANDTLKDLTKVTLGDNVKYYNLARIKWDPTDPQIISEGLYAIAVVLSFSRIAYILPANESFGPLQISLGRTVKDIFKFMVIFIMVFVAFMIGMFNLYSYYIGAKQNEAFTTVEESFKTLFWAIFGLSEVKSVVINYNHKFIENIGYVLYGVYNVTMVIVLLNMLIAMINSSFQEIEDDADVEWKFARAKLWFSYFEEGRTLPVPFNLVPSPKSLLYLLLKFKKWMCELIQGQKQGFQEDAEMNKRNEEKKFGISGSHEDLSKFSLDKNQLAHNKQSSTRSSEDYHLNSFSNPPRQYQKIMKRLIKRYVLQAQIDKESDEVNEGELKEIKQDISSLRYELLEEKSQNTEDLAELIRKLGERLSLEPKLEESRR
TRPC4 agonist: activators of mouse TRPC4 channel, primary screen, Fluo4 calcium, HEK293 TRPC4beta/mu-opioid cells. Short transient receptor potential channel 4 (Mus musculus), Q9QUQ5. Fluo4 calcium fluorescence; stronger effect = higher value. B-score at 10 µM. 310,000 compounds, 0.49% hits. AID 2237, 2010;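 active = B-score above 5 SD of library B-scores, and initial fluorescence ratio not above library mean plus 5 SD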;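 note: positive B-score marks a calcium rise read as TRPC4 activation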
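Assay system: HEK293 stable line with TRPC4beta plus mu-opioid receptor; schedule: 45 min room-temperature Fluo4 loading, 110 s read; technique: kinetic Fluo4 calcium fluorescence; evaluation: integrated baseline-normalised fluorescence ratio, converted to per-well B score; controls: buffer (low) and maximal DAMGO (high)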
TRPC4 PAM: positive allosteric modulators of TRPC4, primary screen, cell-based, mouse TRPC4beta, HEK293 mu-opioid, Fluo-4 calcium; Short transient receptor potential channel 4 (Mus musculus), Q9QUQ5; DAMGO EC20, Fluo-4 Ca2+ flux; stronger effect = higher value; B-score at 10 µM; 310,000 compounds, 0.42% hits;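 active = B-score of calcium response area above 5 SD of library B-scores, with initial fluorescence ratio within 5 SD of library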;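 note: B-score of integrated fluorescence ratio over time as area under calcium response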
TRPC4 block: inhibitors of mouse TRPC4 channel, primary screen, Fluo4 calcium, HEK293 TRPC4beta/mu-opioid cells; 300,000 compounds, 0.39% hits; DAMGO-evoked Fluo4 calcium flux; stronger effect = lower value; B-score at 10 µM; AID 2247, 2010;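 active = B-score over 3 SD under the library average, no early fluorescence shift, positive overall ratio signal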
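Material: HEK293 cells with stable TRPC4beta plus mu-opioid receptor expression; probe or stimulus: DAMGO in two steps, submaximal then maximal; technique: Fluo4 calcium fluorescence by kinetic imaging, 5 s 1 Hz baseline; measure: integrated fluorescence ratio relative to baseline, converted to per-well B score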
TRPC6 inhibitor: mouse TRPC6 channel inhibitors, primary screen, cell-based, HEK293, membrane potential dye; Short transient receptor potential channel 6 (Mus musculus), Q61143; ACh-evoked depolarization; stronger effect = lower value; B-score at 10 µM; 310,000 compounds, 1.1% hits;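 active = B-score under library mean minus 3 SD, initial fluorescence not abnormally high, positive integrated signal ratio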;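 note: B-score derived from integrated fluorescence ratio over the kinetic read; more negative B-score means stronger inhibition of depolarization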
TRPC4 spec 2: second selectivity test of TRPC6 inhibitors: effect on mouse TRPC4 | shares compounds with TRPC6 inhibitor | HEK293 TRPC4/MOR, membrane potential dye fluorescence; channel activated by saturating DAMGO dose | 920 compounds, 42% hits | inhibition, % at 10 µM;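 active = compounds whose fluorescence signal differed from control wells by over 3 SD, either direction, in both duplicate plates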
TRPC4 spec: mouse TRPC4 modulation by TRPC6 hits, confirmation, selectivity assay for TRPC6 inhibitor project, cell-based, HEK293 TRPC4/mu-opioid, membrane potential dye. activity change, negative = inhibition, % at 10 µM. 920 compounds, 61% hits. membrane potential fluorescence. AID 2777, 2010. shares compounds with TRPC6 inhibitor;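 active = rise or fall in signal beyond 3 SD of buffer-only wells in both replicate plates, either sign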;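 note: integrated kinetic ratio of fluorescence range over baseline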
HEK293 MPD ctr 2-1: nonspecific membrane potential effects, parental HEK293, confirmation, counter-screen for TRPC6 inhibitor project, cell-based, second counter screen. parental HEK293 membrane potential dye fluorescence; maximal acetylcholine challenge after compound addition. shares compounds with TRPC6 inhibitor. signal change vs control, % at 10 µM. 920 compounds, 31% hits;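 active = membrane potential signal moving either way by over 3 SD of the maximum-effect control, in both duplicate plates, meaning non-specific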
HEK293 MPD ctr-1: membrane potential modulation in parental HEK293, confirmation, counter-screen for TRPC6 inhibitor project, cell-based; shares compounds with TRPC6 inhibitor; parental HEK293 membrane potential dye fluorescence; membrane potential signal change, % at 10 µM; 920 compounds, 60% hits;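 active = membrane potential signal shifting up or down by more than 3 SD of buffer-only wells, on both duplicate plates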
HEK293 MPD ctr-2: parental HEK293 membrane potential modulation, confirmation, counter-screen for TRPC6 modulator project, cell-based; shares compounds with TRPC6 inhibitor; membrane potential dye fluorescence; membrane potential signal change, % at 10 µM; 2,400 compounds, 51% hits;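 active = membrane potential signal moves up or down beyond 5 SD from buffer-only wells, on both duplicate plates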
HEK293 MPD ctr 2-2: second counter-screen for TRPC6 modulators: effect in parental HEK293 cells; membrane potential dye fluorescence; after compound, maximal acetylcholine stimulation; inhibition, % at 10 µM; shares compounds with TRPC6 inhibitor; 2,400 compounds, 14% hits;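 active = membrane potential signal drops by more than 5 SD from the mean control signal, in both duplicate plates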;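 note: plate controls were acetylcholine ECmax control wells for no effect and buffer only wells for full effect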
TRPC4 ctr mod: TRPC4 modulation by TRPC6 hit compounds, confirmation, selectivity assay for TRPC6 modulator project, cell-based, HEK293 TRPC4/mu-opioid, membrane potential dye, mouse. shares compounds with TRPC6 inhibitor. 2,400 compounds, 69% hits. membrane potential fluorescence. percent change from control (negative = decrease, positive = increase), % at 10 µM;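 active = membrane potential signal moved up or down beyond 5 SD of buffer control wells, in both duplicate plates, actives on both sides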;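 note: plate controls were assay buffer wells for no effect and DAMGO maximal-effect wells for full effect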
TRPC4 ctr inh 2: second selectivity test of TRPC6 modulators against mouse TRPC4 | HEK293 TRPC4/mu-opioid, membrane potential dye fluorescence; stimulated with maximal-effect DAMGO | AID 488928 | inhibition, % at 10 µM | shares compounds with TRPC6 inhibitor | 2,400 compounds, 55% hits;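 active = drop in membrane potential signal beyond 5 SD of the control wells in both duplicate plates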;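 note: TRPC4 counter screen for TRPC6 hits run under conditions tuned for TRPC6 not TRPC4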
TRPC6 block conf: mouse TRPC6 channel inhibitors, confirmation, HEK293 cells, membrane potential dye, duplicate; shares compounds with TRPC6 inhibitor; ACh-evoked depolarization; inhibition, % at 10 µM; 3,300 compounds, 43% hits; AID 488960, 2010;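 active = fluorescence ratio falls more than 5 SD below the full-stimulation control mean, in both duplicate runs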;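 note: integrated fluorescence ratio of peak minus minimum over baseline after agonist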
TRPC6 act confirm: mouse TRPC6 channel activators, confirmation, HEK293 cells, membrane potential dye, duplicate | shares compounds with TRPC6 inhibitor | HEK293-TRPC6 membrane potential dye fluorescence, FDSS | 2,800 compounds, 11% hits | activation, % at 10 µM;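 active = ratio signal rise beyond 5 SD above unstimulated control wells' mean, seen in both duplicate runs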;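 note: plate controls were buffer EC0 wells for no effect and acetylcholine ECmax response for full effect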
An asterisk follows results filed as active; i = inactive; · = no result shown; ! = a repeat was not active.

SMILES | TRPC6 act | TRPC4 agonist | TRPC4 PAM | TRPC4 block | TRPC6 inhibitor | HEK293 MPD ctr-2 | HEK293 MPD ctr 2-2 | TRPC4 ctr mod | TRPC4 ctr inh 2 | TRPC6 block conf | TRPC6 act confirm | others
Fc1ccc(-n2ncc3c(SCc4cccnc4)ncnc32)cc1 | i | i | i | i | i | · | · | · | · | · | ·
O=C(CSc1nnc(NC(=O)c2c(F)cccc2F)s1)NC1CCCCC1 | i | i | i | i | i | · | · | · | · | · | ·
Cc1nc(NC(=O)c2ccccc2)sc1C1(C)CC(c2ccc(OC(F)(F)F)cc2)=NO1 (stereo unspecified) | i | i | i | i | i | · | · | · | · | · | ·
CC(=O)c1cccc(NC(=O)CN(C)S(=O)(=O)c2ccc3c(c2)CC(C)N3C(C)=O)c1 (stereo unspecified) | i | i | i | i | i | · | · | · | · | · | ·
CCOC(=O)C1=c2s/c(=C\c3cccnc3)c(=O)n2C(N)=C(C(=O)OC)C1c1cccnc1 (stereo unspecified) | i | i | i | i | -5.1* | i | i | i | i | i | i
CN(C)CCCN1c2ccccc2Sc2ccc(Cl)cc21 | i | i | i | i | -5.6*! | i | i | 7.5%* | 78%* | 60%* | i
CC(=O)OCCc1c2ccccc2c(CCCN(C)C)c2ccccc12 | i | i | i | i | -6.1* | -87%* | i | -18%* | 67%* | 48%* | i
CCn1c(SCC(=O)Nc2ccc(NC(C)=O)cc2)nc2c1c(=O)n(C)c(=O)n2C | i | i | i | i | i | · | · | · | · | · | ·
COc1ccc(-c2n(CC(=O)OC3CC(C)CCC3C(C)C)c3ccccc3[n+]2C)cc1 (stereo unspecified) | 15* | i | i | i | -5.1* | 536%* | i | 108%* | 56%* | 50%* | 192%*
Cc1nnc(SCCn2c(N3CCN(C)CC3)nc3c2c(=O)[nH]c(=O)n3C)s1 | i | i | i | i | -10* | · | · | · | · | 69%* | i | TRPC4 spec 2=74%*;TRPC4 spec=-36%*;HEK293 MPD ctr 2-1=i;HEK293 MPD ctr-1=-592%*
N#C/C(=C(/O)C(Cl)(Cl)Cl)c1nc2ccccc2[nH]1 | i | i | i | i | i | · | · | · | · | · | ·
Cc1ccc(OCC(=O)NCCCNC(=O)c2ccncc2)cc1C | i | i | i | i | i | · | · | · | · | · | ·
CCOC(=O)c1c(C)oc2c(CC(=O)c3ccccc3)c(Cl)c(O)c(O)c12 | i | i | i | i | -9* | · | · | · | · | i | i | TRPC4 spec 2=i;TRPC4 spec=i;HEK293 MPD ctr 2-1=i;HEK293 MPD ctr-1=i
Cc1nnc(-c2ccccc2)c(=O)n1/N=C/c1c(O)ccc2ccccc12 | i | i | i | i | -7.3* | · | · | · | · | 80%* | · | TRPC4 spec 2=68%*;TRPC4 spec=23%*;HEK293 MPD ctr 2-1=-242%*;HEK293 MPD ctr-1=8.7%*
CCOC(=O)c1c(NC(=O)COc2cccc3c2CCN(CC)C3=O)sc2c1CCC2 | i | i | i | i | i | · | · | · | · | · | ·
O=C1OCCC1Sc1nnc(-c2cccnc2)n1-c1ccccc1F (stereo unspecified) | i | i | i | i | -7.5* | · | · | · | · | i | i | TRPC4 spec 2=i;TRPC4 spec=i;HEK293 MPD ctr 2-1=i;HEK293 MPD ctr-1=i
O=C(O)C1CN(C(=O)c2cccc(Br)c2)C1 | i | i | i | i | i | · | · | · | · | · | ·
Cc1ccsc1/C=C1\SC(N2CC(C)OC(C)C2)=NC1=O (stereo unspecified) | i | i | i | i | i | · | · | · | · | · | ·
CC/C(CC(C)(C)c1ccccc1)=N\O | i | i | i | i | i | · | · | · | · | · | ·
CCOC(=O)c1[nH]ncc1CN1CCc2ccc(NC(=O)C3CCCO3)cc2C1 (stereo unspecified) | i | i | i | i | i | · | · | · | · | · | ·
COC(=O)Cc1sc(-c2ccccn2)nc1-c1ccccc1 | i | i | i | i | -5.7* | i | i | 12%* | i | i | i
O=c1cc(CSc2ccc(S(=O)(=O)N3CCCCC3)cn2)nc2sccn12 | i | i | i | i | i | · | · | · | · | · | ·
Cc1nc(-c2ccc(S(=O)(=O)Oc3ccccc3Cl)s2)cs1 | i | i | i | i | i | · | · | · | · | · | ·
CCC[n+]1c2ccccc2cc2ccccc21 | i | i | i | i | -12* | -176%* | 84%* | -91%* | 66%* | 68%* | i
Cc1ccc(-c2nc3ccccn3c2NCc2ccc3c(c2)OCO3)cc1 | i | i | i | i | -5.5* | i | i | -19%* | 69%* | 44%* | i
